Source: ChEMBL document CHEMBL4308903, “Synthesis of amides from (E)-3-(1-chloro-3,4-dihydronaphthalen-2-yl)acrylic acid and substituted amino acid esters as NorA efflux pump inhibitors of Staphylococcus aureus” (Bioorg Med Chem, 2019)
The source made the active and inactive calls. No cut-off for these calls is given here.

Key:
Staphylococcus aureus [1] = assay: Potentiation of ciprofloxacin-induced antibacterial activity in norA-deleted Staphylococcus aureus K1758 assessed as reduction in ciprofloxacin MIC at 0.8 to 50 ug/ml by broth checkerboard microdilution method relative to control; format: functional
How it was run: (§1)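 Broth checkerboard microdilution in cation-adjusted Mueller–Hinton broth. Compounds tested at seven concentrations (50-0.7 μg/mL) against twofold serial dilutions of ciprofloxacin (32-0.06 μg/mL). MEC is the minimum concentration that lowers the ciprofloxacin MIC fourfold. Piperine and SK-20 served as reference EPIs.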

Staphylococcus aureus [2] = assay: Potentiation of ciprofloxacin-induced antibacterial activity in Staphylococcus aureus 1199 assessed as reduction in ciprofloxacin MIC at 0.8 to 50 ug/ml by broth checkerboard microdilution method relative to control; format: functional; how it was run: as §1
[3] = molecular target: T1, Quinolone resistance protein NorA (Staphylococcus aureus) (UniProt P0A0J7); assay: Inhibition of NorA in Staphylococcus aureus 1199B assessed as reduction in ethidium bromide efflux at 50 uM measured over 5 mins interval for 30 mins by fluorescence assay relative to control
T1 sequence (whole entry): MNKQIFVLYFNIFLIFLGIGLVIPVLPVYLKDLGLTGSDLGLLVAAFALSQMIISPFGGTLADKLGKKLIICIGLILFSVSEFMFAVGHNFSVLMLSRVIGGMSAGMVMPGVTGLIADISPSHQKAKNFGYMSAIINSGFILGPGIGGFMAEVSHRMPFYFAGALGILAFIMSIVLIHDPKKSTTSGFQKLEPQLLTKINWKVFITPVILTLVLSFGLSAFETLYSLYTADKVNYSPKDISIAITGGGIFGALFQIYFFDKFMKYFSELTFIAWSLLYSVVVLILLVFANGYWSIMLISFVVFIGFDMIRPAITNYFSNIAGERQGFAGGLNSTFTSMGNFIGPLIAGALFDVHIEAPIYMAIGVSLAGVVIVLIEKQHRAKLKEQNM

[4] = molecular target: T1, Quinolone resistance protein NorA (Staphylococcus aureus); assay: Inhibition of NorA in Staphylococcus aureus 1199B assessed as minimum concentration required to effectively reduce ciprofloxacin MIC by four fold by broth checkerboard microdilution method; how it was run: as §1
Staphylococcus aureus [5] = assay: Growth inhibition of norA-deleted Staphylococcus aureus K1758 at 50 ug/ml by broth microdilution method; format: organism-based
How it was run: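 MIC determined by broth microdilution in cation-adjusted Mueller–Hinton broth following CLSI guidelines. MIC is the lowest concentration giving no visible growth.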

Staphylococcus aureus [6] = assay: Growth inhibition of Staphylococcus aureus 1199 at 50 ug/ml by broth microdilution method; format: organism-based
[7] = molecular target: T1, Quinolone resistance protein NorA (Staphylococcus aureus); assay: Inhibition of NorA Staphylococcus aureus 1199B assessed as reduction in ethidium bromide efflux at 6.25 to 50 uM measured at 5 mins interval for 30 mins by fluorescence assay relative to control
HepG2 = assay: Cytotoxicity against human HepG2 cells assessed as reduction in cell viability at 100 uM after 24 hrs by MTT assay; format: cell-based; conditions: hepg2, 24 h
How it was run: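 HepG2 monolayer (1×10^6 cells/well) in high-glucose DMEM exposed to 50 and 100 μM in triplicate for 24 h at 37°C, 5% CO2. MTT added, then formazan absorbance read at 570 nm. Percent cytotoxicity calculated against tamoxifen positive control (10 and 20 µg/mL) and untreated healthy cells.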

[8] = molecular target: T1, Quinolone resistance protein NorA (Staphylococcus aureus); assay: Inhibition of NorA in Staphylococcus aureus 1199B assessed as assessed as potentiation of ciprofloxacin-induced antibacterial activity by measuring reduction in ciprofloxacin MIC at 25 to 50 ug/ml by broth checkerboard microdilution method relative to control; how it was run: as §1
[9] = molecular target: T1, Quinolone resistance protein NorA (Staphylococcus aureus); assay: Inhibition of NorA in Staphylococcus aureus 1199B assessed as […] at 25 uM measured at 5 mins interval for 60 mins by fluorescence assay relative to control; conditions: in the assay text read “for 30 mins” for “for 60 mins”
How it was run: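 Ethidium bromide accumulation measured in SA-1199B cells preloaded with ethidium bromide, with compound at 25 μM. Fluorescence gain (excitation 530 nm, emission 600 nm) recorded at 5-min intervals.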

[10] = molecular target: T1, Quinolone resistance protein NorA (Staphylococcus aureus); assay: Inhibition of NorA in Staphylococcus aureus 1199B assessed as reduction in ethidium bromide efflux at 50 uM measured after 5 mins by fluorescence assay relative to control
How it was run: (§2)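 SA-1199B grown on tryptone soya agar. Ethidium bromide efflux followed by fluorescence (excitation 530 nm, emission 600 nm) over 5 min with compound at 0–50 μM. Run in triplicate. Percent inhibition calculated from mean values against the no-inhibitor control.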

[11] = molecular target: T1, Quinolone resistance protein NorA (Staphylococcus aureus); assay: Inhibition of NorA Staphylococcus aureus 1199B assessed as reduction in ethidium bromide efflux at 6.25 to 50 uM measured after 5 mins by fluorescence assay relative to control; how it was run: as §2
Staphylococcus aureus [12] = assay: Potentiation of ciprofloxacin-induced antibacterial activity in Staphylococcus aureus 1199 assessed as minimum concentration required to effectively reduce ciprofloxacin MIC by four fold by broth checkerboard microdilution method; format: functional; conditions: read-out: MEC; how it was run: as §1

SMILES	fold change (FC) (Staphylococcus aureus [1])	fold change (FC) (Staphylococcus aureus [2])	inhibition [3] [%]	MEC [4] [µg/mL]	growth inhibition (GI) (Staphylococcus aureus [5])	growth inhibition (GI) (Staphylococcus aureus [6])	inhibition [7]	Activity (HepG2)	fold change (FC) [8]	inhibition [9]	inhibition [10] [%]	inhibition [11] [%]	minimal effective concentration (Staphylococcus aureus [12]) [µg/mL]
CCC(/C=C/C(=O)N1CCCCC1)=C\c1ccc2c(c1)OCO2	0	4	68.8	6.25	Non-Toxic	Non-Toxic							
COC(=O)[C@H](Cc1ccc(O)cc1)NC(=O)/C=C/C1=C(Cl)c2ccccc2CC1	0	4	85.2	1.5	Non-Toxic	Non-Toxic	> 80%	Non-Toxic	16	Active			
COC(=O)[C@@H](NC(=O)/C=C/C1=C(Cl)c2ccccc2CC1)C(C)C	0	2		3.12	Non-Toxic	Non-Toxic					67.2	67.2	
COC(=O)[C@H](Cc1c[nH]c2ccccc12)NC(=O)/C=C/C1=C(Cl)c2ccccc2CC1	0	4	83.9	1.5	Non-Toxic	Non-Toxic	> 80%	Non-Toxic	16	inactive			
COC(=O)C(C)(C)NC(=O)/C=C/C1=C(Cl)c2ccccc2CC1	0	0		12.5	Non-Toxic	Non-Toxic					41.4		
COC(=O)CNC(=O)/C=C/C1=C(Cl)c2ccccc2CC1	0	0		> 50	Non-Toxic	Non-Toxic							
COC(=O)[C@H](CC(C)C)NC(=O)/C=C/C1=C(Cl)c2ccccc2CC1	0	2		12.5	Non-Toxic	Non-Toxic					56.2		
COC(=O)[C@H](C)NC(=O)/C=C/C1=C(Cl)c2ccccc2CC1	0	0		25	Non-Toxic	Non-Toxic							
COC(=O)[C@H]1[C@H]2C[C@@H]3c4[nH]c5cc(OC)ccc5c4CCN3C[C@H]2C[C@@H](OC(=O)c2cc(OC)c(OC)c(OC)c2)[C@@H]1OC [RESERPINE]	0	2			Non-Toxic	Non-Toxic	Active			Active			
COC(=O)[C@@H]1CCCN1C(=O)/C=C/C1=C(Cl)c2ccccc2CC1	0	2		6.25	Non-Toxic	Non-Toxic					80.3	> 80	50
COC(=O)CC1(NC(=O)/C=C/C2=C(Cl)c3ccccc3CC2)CCCCC1	0	0		> 50	Non-Toxic	Non-Toxic							
COC(=O)CC1(NC(=O)/C=C/C2=C(Cl)c3ccccc3CC2)CCC(C(C)(C)C)CC1 (configuration not stated)	0	0		> 50	Non-Toxic	Non-Toxic							
COC(=O)[C@H]1CCCN1C(=O)/C=C/C1=C(Cl)c2ccccc2CC1	0	0		12.5	Toxic	Toxic					52.6		
COC(=O)CCCNC(=O)/C=C/C1=C(Cl)c2ccccc2CC1	0	0		> 50	Non-Toxic	Non-Toxic							
COC(=O)[C@H](Cc1ccccc1)NC(=O)/C=C/C1=C(Cl)c2ccccc2CC1	0	0		12.5	Non-Toxic	Non-Toxic					48		
CC[C@@H](C)[C@H](NC(=O)/C=C/C1=C(Cl)c2ccccc2CC1)C(=O)OC	0	2		12.5	Non-Toxic	Non-Toxic					58.2		
COC(=O)CCNC(=O)/C=C/C1=C(Cl)c2ccccc2CC1	0	0		25	Non-Toxic	Non-Toxic							
